Calls of active or inactive are those of the source. The rule behind the calls is not given here.
Tests used:
[1] = biological target: T1, Muscarinic acetylcholine receptor M5 (Homo sapiens) (UniProt P08912); experiment: Displacement of [3H]NMS from human M5 AChR expressed in CHO cell membranes at 100 uM after 1 to 2 hrs by liquid scintillation spectrometry method relative to control
T1 sequence (whole entry): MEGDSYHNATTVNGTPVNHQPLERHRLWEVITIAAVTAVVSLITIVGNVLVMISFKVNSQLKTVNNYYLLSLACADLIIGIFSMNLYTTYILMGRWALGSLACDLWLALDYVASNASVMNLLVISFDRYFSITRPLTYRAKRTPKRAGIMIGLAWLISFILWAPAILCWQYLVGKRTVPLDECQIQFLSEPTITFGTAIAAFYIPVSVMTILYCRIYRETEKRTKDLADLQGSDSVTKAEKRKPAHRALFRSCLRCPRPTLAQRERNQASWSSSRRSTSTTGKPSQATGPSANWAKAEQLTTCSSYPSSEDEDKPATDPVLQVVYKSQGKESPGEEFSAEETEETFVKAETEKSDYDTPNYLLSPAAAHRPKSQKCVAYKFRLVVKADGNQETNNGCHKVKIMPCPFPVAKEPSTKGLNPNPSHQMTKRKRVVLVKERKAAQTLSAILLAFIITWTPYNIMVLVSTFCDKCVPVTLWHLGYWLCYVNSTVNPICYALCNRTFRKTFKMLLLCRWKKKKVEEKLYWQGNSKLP
Method in brief: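 CHO membranes expressing human M5 (10 µg protein/well) with 0.3 nM [3H]NMS and analog (1 nM–100 µM) in 50 mM Tris-HCl pH 7.4, 2 h at 25 °C. […] Filtered on GF/B, counted by scintillation. IC50 converted to Ki; three independent experiments in duplicate.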

[2] = biological target: Muscarinic acetylcholine receptor (Rattus norvegicus) (UniProt P08482+P08483+P08485+P08911+P10980); experiment: Agonist activity at muscarinic acetylcholine receptor in superfused rat striatal slices assessed as augmentation of oxotremorine-induced [3H]DA release at 0.1 to 10 uM preincubated for 35 mins in presence of [3H]DA followed by oxotremorine addition and measured after 25 mins by liquid scintillation spectroscopic method
Method in brief: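 Rat striatal slices (500 µm) in Krebs' buffer pH 7.4 at 34 °C for 60 min, with 0.1 µM [3H]DA over the final 30 min. Superfused at 0.6 mL/min with 10 µM nomifensine and 10 µM pargyline; 5-min fractions. Basal outflow taken over 15 min, then test agent 35 min, then 100 µM oxotremorine 25 min. Overflow = summed radioactivity minus basal, by scintillation; n = 4–10.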

[3] = biological target: T2, Muscarinic acetylcholine receptor M4 (Homo sapiens, UniProt P08173); experiment: Displacement of [3H]NMS from human M4 AChR expressed in CHO cell membranes after 1 to 2 hrs by liquid scintillation spectrometry method
T2 sequence (P08173 whole entry): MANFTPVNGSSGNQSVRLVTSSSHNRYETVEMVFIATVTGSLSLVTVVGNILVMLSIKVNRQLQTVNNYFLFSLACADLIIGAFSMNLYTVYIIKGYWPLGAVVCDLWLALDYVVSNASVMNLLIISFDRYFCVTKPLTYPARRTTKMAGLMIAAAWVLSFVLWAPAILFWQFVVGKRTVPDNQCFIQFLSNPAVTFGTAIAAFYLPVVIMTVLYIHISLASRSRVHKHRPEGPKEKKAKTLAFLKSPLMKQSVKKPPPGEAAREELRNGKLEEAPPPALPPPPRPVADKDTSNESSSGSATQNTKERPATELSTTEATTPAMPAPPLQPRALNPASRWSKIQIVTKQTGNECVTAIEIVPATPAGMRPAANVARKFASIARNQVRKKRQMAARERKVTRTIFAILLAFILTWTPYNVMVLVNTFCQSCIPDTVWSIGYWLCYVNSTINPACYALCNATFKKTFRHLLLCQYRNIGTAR
Method in brief: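 Human M4-expressing CHO membranes (20 µg protein/well) incubated 2 h at 25 °C with 0.3 nM [3H]NMS and analog (1 nM–100 µM) in 50 mM Tris–HCl pH 7.4. […] Filtered, washed, counted by scintillation. IC50 taken from inhibition curves, Ki from three independent duplicate experiments (mean ± SEM).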

[4] = biological target: Muscarinic acetylcholine receptor M3 (Homo sapiens, UniProt P20309); experiment: Displacement of [3H]NMS from human M3 AChR expressed in CHO cell membranes after 1 to 2 hrs by liquid scintillation spectrometry method; assay type: cell-based
Muscarinic acetylcholine receptor M3, sequence (P20309 whole entry): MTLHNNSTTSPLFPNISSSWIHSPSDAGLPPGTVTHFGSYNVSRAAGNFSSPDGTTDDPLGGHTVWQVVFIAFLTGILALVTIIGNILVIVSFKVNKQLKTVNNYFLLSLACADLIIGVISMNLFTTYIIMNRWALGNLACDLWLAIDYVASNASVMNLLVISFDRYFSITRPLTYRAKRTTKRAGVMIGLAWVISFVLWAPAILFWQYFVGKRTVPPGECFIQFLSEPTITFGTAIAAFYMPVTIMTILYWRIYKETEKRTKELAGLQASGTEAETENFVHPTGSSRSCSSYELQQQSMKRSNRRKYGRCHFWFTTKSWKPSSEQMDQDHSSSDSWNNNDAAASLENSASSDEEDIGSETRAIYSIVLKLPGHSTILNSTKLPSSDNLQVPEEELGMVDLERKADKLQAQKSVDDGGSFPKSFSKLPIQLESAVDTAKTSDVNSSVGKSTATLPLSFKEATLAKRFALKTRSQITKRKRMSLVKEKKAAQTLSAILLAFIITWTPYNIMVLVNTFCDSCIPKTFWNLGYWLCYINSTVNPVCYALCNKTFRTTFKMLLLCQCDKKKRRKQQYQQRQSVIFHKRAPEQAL

[5] = biological target: T3, Muscarinic acetylcholine receptor M2 (Homo sapiens, UniProt P08172); experiment: Displacement of [3H]NMS from human M2 AChR expressed in CHO cell membranes after 1 to 2 hrs by liquid scintillation spectrometry method
T3 sequence (P08172 whole entry): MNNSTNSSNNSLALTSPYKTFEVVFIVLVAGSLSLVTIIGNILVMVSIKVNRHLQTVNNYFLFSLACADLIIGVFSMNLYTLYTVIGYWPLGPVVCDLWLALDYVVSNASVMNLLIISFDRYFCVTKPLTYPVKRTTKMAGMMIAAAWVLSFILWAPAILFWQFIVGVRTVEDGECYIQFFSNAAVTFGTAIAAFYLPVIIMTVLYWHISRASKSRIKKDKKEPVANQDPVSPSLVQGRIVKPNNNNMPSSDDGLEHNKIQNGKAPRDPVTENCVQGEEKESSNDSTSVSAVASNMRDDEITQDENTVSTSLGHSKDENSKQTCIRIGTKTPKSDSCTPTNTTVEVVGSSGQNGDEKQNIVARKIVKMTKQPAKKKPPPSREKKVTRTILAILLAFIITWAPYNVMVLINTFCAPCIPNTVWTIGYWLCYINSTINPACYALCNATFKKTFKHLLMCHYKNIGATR
Method in brief: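 CHO membranes expressing the human subtype (20 µg protein/well) with 0.3 nM [3H]NMS and analog (1 nM–100 µM) in 50 mM Tris-HCl pH 7.4, 2 h at 25 °C. […] Filtered on GF/B, washed, counted by scintillation. IC50 taken from curves to give Ki; three independent experiments in duplicate.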

[6] = biological target: T4, Muscarinic acetylcholine receptor M1 (Homo sapiens) (UniProt P11229); details: CHO, at 100 µM
T4 sequence (whole entry): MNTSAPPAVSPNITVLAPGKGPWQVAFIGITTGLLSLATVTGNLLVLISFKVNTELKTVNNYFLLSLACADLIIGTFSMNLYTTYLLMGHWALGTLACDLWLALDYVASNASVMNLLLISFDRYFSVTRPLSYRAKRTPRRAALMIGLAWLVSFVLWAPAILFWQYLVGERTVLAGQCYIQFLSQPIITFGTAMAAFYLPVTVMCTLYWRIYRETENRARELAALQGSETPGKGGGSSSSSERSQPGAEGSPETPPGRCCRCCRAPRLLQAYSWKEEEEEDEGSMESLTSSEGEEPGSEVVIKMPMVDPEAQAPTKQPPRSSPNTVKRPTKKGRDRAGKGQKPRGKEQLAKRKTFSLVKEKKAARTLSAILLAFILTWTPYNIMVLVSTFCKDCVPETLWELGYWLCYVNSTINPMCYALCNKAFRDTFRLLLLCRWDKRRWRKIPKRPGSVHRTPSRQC

Question: Which results are given for `O=C(OC1CN2CCC1CC2)N(CCc1ccc(F)cc1)c1ccccc1` (racemic)?
Answer: Imax [1]: 99.8%; Activity [2]: Active; Ki [3]: 2.2 nM; Ki [4]: 2.6 nM; Ki [5]: 13 nM; Imax [6]: 99.9%
